Data: ChEMBL document CHEMBL4602735, “Discovery of (1H-Pyrazolo[3,4-c]pyridin-5-yl)sulfonamide Analogues as Hepatitis B Virus Capsid Assembly Modulators by Conformation Constraint” (J Med Chem, 2020)
In brackets after ≈: the same amount, converted by molar mass. Each block holds one compound with its values, some of them ahead of it. Activity calls are given as the source filed them. The calls are words filed in the database; no cut-off is given here.

What was measured:
[1] = Solubility in water at 1 mg at 25 degC by HPLC analysis; format: physicochemical
Procedure, shortened: (§1)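 Solubility determined in water or 0.067 M phosphate buffer at pH 5.8, 6.8 and 7.4. Values are reported in mg/mL; ND means below the detection limit.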

[2] = Solubility in pH 6.8 phosphate buffer at 1 mg at 25 degC by HPLC analysis; format: physicochemical; procedure, shortened: as §1
[3] = Solubility in pH 7.4 phosphate buffer at 1 mg at 25 degC by HPLC analysis; format: physicochemical; procedure, shortened: as §1
[4] = Solubility in pH 5.8 phosphate buffer at 1 mg at 25 degC by HPLC analysis; format: physicochemical; procedure, shortened: as §1
[5] = Cytotoxicity in human HepG2 cells assessed as induction of cell killing; format: cell-based
Hepatitis B virus [6] = assay: Antiviral activity against HBV infected in human HepAD38 cells assessed as reduction in viral DNA levels incubated for 6 days by PCR analysis; format: functional, organism-based; conditions: HePAD38, 144 h
Hepatitis B virus [7] = assay: Antiviral activity against multidrug-resistant HBV infected in human HepG2.1403F cells assessed as reduction in viral replication incubated for 6 days by PCR analysis; format: functional, organism-based; conditions: 144 h
Procedure, shortened: (§2)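 Wild-type HBV replication measured in HepAD38 and HepG2.2.15 cells, lamivudine/entecavir-resistant HBV in HepG2.A64 cells (rtL180M+rtT184L+rtM204V) and multidrug-resistant HBV in HepG2.1403F cells (rtL180M+rtM204V+rtS202G+rtN236T). Read-out is reduction of HBV DNA. EC50 is reported as mean ± SD.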

Hepatitis B virus [8] = assay: Antiviral activity against HBV infected in human HepG2.A64 cells containing reverse transcriptase L180M/T184L/M204V mutant assessed as reduction in viral replication incubated for 6 days by PCR analysis; format: functional, organism-based; conditions: HepG2.A64, 144 h; procedure, shortened: as §2
[9] = Cytotoxicity in human HepAD38 cells assessed as induction of cell killing; format: cell-based
[10] = Intrinsic clearance in mouse liver microsomes; format: ADME, Microsome; conditions: read-out: CLH
Hepatitis B virus [11] = assay: Inhibition of HBsAg secretion in HBV infected human HepAD38 cells at 2 uM for 4 days by ELISA; format: functional, organism-based
Procedure, shortened: (§3)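 HepAD38 or HepG2.2.15 cells were treated at 2 µM for 4 days, with medium replaced every 2 days. Intracellular and extracellular DNA and RNA were quantified by qPCR or qRT-PCR, and HBeAg and HBsAg by ELISA. Results were compared with DMSO vehicle as mean ± SD, using a two-tailed t-test.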

Hepatitis B virus [12] = assay: Antiviral activity against HBV infected in human HepAD38 cells assessed as inhibition of intracellular viral RNA accumulation at 2 uM for 4 days by qPCR or qRT-PCR relative to control; format: functional, organism-based; procedure, shortened: as §3
Hepatitis B virus [13] = assay: Antiviral activity against HBV infected in human HepG2.2.15 cells assessed as inhibition of intracellular viral RNA accumulation at 2 uM for 4 days by qPCR or qRT-PCR relative to control; format: functional, organism-based; conditions: HepG2 2.2.15; procedure, shortened: as §3
Hepatitis B virus [14] = assay: Antiviral activity against HBV infected in human HepAD38 cells assessed as inhibition of intracellular viral DNA accumulation at 2 uM for 4 days by qPCR or qRT-PCR relative to control; format: functional, organism-based; procedure, shortened: as §3
Hepatitis B virus [15] = assay: Antiviral activity against HBV infected in human HepG2.2.15 cells assessed as inhibition of intracellular viral DNA accumulation at 2 uM for 4 days by qPCR or qRT-PCR relative to control; format: functional, organism-based; conditions: HepG2 2.2.15; procedure, shortened: as §3
Hepatitis B virus [16] = assay: Antiviral activity against HBV infected in human HepG2.2.15 cells assessed as reduction in viral DNA levels incubated for 6 days by PCR analysis; format: functional, organism-based; conditions: HepG2 2.2.15, 144 h
Hepatitis B virus [17] = assay: Inhibition of HBsAg secretion in HBV infected human HepG2.2.15 cells at 2 uM for 4 days by ELISA; format: functional, organism-based; conditions: HepG2 2.2.15; procedure, shortened: as §3
[18] = Selectivity index, ratio of CC50 for cytotoxicity in human HepAD38 cells assessed as induction of cell killing to EC50 for antiviral activity against HBV infected in human HepAD38 cells assessed as reduction in viral DNA levels incubated for 6 days by PCR analysis; format: toxicity, cell-based; conditions: read-out: Ratio CC50/EC50
[19] = Intrinsic clearance in human liver microsomes; format: ADME, Microsome; conditions: read-out: CLH
[20] = Half life in mouse plasma by HPLC analysis; format: ADME, cell-free
Procedure, shortened: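 Prodrug incubated in plasma at 37 °C, with percent remaining determined by HPLC to derive half-life.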

[21] = Stability in pH 7.4 buffer assessed as compound remaining level at 37 degC by HPLC analysis; format: physicochemical
Procedure, shortened: (§4)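 Prodrug incubated in buffer (0.1 M HCl, pH 5.8, 6.8 or 7.4) at 37 °C; percent of compound remaining determined by HPLC; remaining percentage reported after 3 h, stability meaning no hydrolysis after 2 h.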

[22] = Stability in pH 6.8 buffer assessed as compound remaining level at 37 degC by HPLC analysis; format: physicochemical; procedure, shortened: as §4
HepG2 2.2.15 = assay: Inhibition of reverse transcriptase in HBV infected in human HepG2.2.15 cells assessed as induction of intracellular viral RNA accumulation at 2 uM for 4 days by qPCR or qRT-PCR relative to control; format: cell-based; conditions: Hepatitis B virus
Hepatitis B virus [23] = assay: Antiviral activity against HBV genotype D in hydrodynamic injection-based C57BL/6 mouse model of HBV infection assessed as inhibition of liver HBV DNA level at 50 mg/kg, po dosed twice daily for 7 days by real-time PCR analysis; format: functional, organism-based
Hepatitis B virus [24] = assay: Antiviral activity against HBV genotype D in hydrodynamic injection-based C57BL/6 mouse model of HBV infection assessed as inhibition of serum HBV DNA level at 50 mg/kg, po dosed twice daily for 7 days by real-time PCR analysis; format: functional, organism-based
Hepatitis B virus [25] = assay: Antiviral activity against HBV genotype D in hydrodynamic injection-based C57BL/6 mouse model of HBV infection assessed as inhibition of HBV replication at 50 mg/kg, po dosed once daily for 7 days by real-time PCR analysis; format: functional, organism-based
Hepatitis B virus [26] = assay: Antiviral activity against HBV genotype D in hydrodynamic injection-based C57BL/6 mouse model of HBV infection assessed as inhibition of liver HBV DNA level at 100 mg/kg, po dosed twice daily for 7 days by real-time PCR analysis; format: functional, organism-based
Hepatitis B virus [27] = assay: Antiviral activity against HBV genotype D in hydrodynamic injection-based C57BL/6 mouse model of HBV infection assessed as inhibition of liver HBV DNA level at 200 mg/kg, po dosed twice daily for 7 days by real-time PCR analysis; format: functional, organism-based
Hepatitis B virus [28] = assay: Antiviral activity against HBV genotype D in hydrodynamic injection-based C57BL/6 mouse model of HBV infection assessed as inhibition of serum HBV DNA level at 200 mg/kg, po dosed twice daily for 7 days by real-time PCR analysis; format: functional, organism-based
Hepatitis B virus [29] = assay: Antiviral activity against HBV genotype D in hydrodynamic injection-based C57BL/6 mouse model of HBV infection assessed as inhibition of serum HBV DNA level at 100 mg/kg, po dosed twice daily for 7 days by real-time PCR analysis; format: functional, organism-based
[30] = phosphate buffer, read-out: solubility

SMILES: C[C@H](Cn1cnc2c(N)ncnc21)OCP(=O)(O)O [TENOFOVIR ANHYDROUS]
CC50 [5]: 15000 nM
EC50 (Hepatitis B virus [6]): 10 nM
EC50 (Hepatitis B virus [7]): 2520 nM
EC50 (Hepatitis B virus [8]): 840 nM

SMILES: O=S(=O)(c1cc2c(Nc3ccc(F)c(C(F)F)c3)nn(C3CC3)c2cn1)N1CCC(O)CC1
CC50 [9]: > 100000 nM
microsomal CLint [10]: 6.9 µL/min/mg
CC50 [5]: > 100000 nM
inhibition (Hepatitis B virus [11]): inactive
inhibition (Hepatitis B virus [12]): Active
inhibition (Hepatitis B virus [13]): Active
inhibition (Hepatitis B virus [14]): Active
EC50 (Hepatitis B virus [6]): 71 nM
inhibition (Hepatitis B virus [15]): Active
EC50 (Hepatitis B virus [7]): 13 nM
EC50 (Hepatitis B virus [8]): 2.2 nM
EC50 (Hepatitis B virus [16]): 42 nM
inhibition (Hepatitis B virus [17]): inactive
selectivity ratio at 144 h [18]: > 1410

SMILES: C=C1[C@H](CO)[C@@H](O)C[C@@H]1n1cnc2c(=O)[nH]c(N)nc21
CC50 [5]: 42100 nM
EC50 (Hepatitis B virus [6]): 11 nM
EC50 (Hepatitis B virus [7]): > 10000 nM
EC50 (Hepatitis B virus [8]): > 10000 nM

SMILES: Cc1cc(Nc2nn(C3CC3)c3ccc(S(=O)(=O)N4CCOCC4)cc23)ccc1F
CC50 [9]: > 100000 nM
microsomal CLint [10]: 26.9 µL/min/mg
microsomal CLint [19]: 41 µL/min/mg
EC50 (Hepatitis B virus [6]): 57 nM

SMILES: Cc1cc(Nc2nn(C3CC3)c3cnc(S(=O)(=O)N4CCC(OC(=O)[C@@H](N)C(C)C)CC4)cc23)ccc1F.O=C(O)C(F)(F)F
half-life [20]: 18 h
Stability [21]: Stable
Stability [22]: Unstable

SMILES: Nc1ccn([C@@H]2CS[C@H](CO)O2)c(=O)n1 [LAMIVUDINE]
CC50 [5]: > 100000 nM
inhibition (HepG2 2.2.15): Active
EC50 (Hepatitis B virus [6]): 70 nM
EC50 (Hepatitis B virus [7]): > 10000 nM
EC50 (Hepatitis B virus [8]): > 10000 nM
EC50 (Hepatitis B virus [16]): 3.8 nM

SMILES: Cc1cc(Nc2nn(C3CC3)c3cnc(S(=O)(=O)N4CCC(OC(=O)CN(C)C)CC4)cc23)ccc1F [listing 2 of 2 here]
Activity (Hepatitis B virus [23]): Active
Activity (Hepatitis B virus [24]): Active
Activity (Hepatitis B virus [25]): inactive
Activity (Hepatitis B virus [26]): Active
Activity (Hepatitis B virus [27]): Active
Activity (Hepatitis B virus [28]): Active
Activity (Hepatitis B virus [29]): Active

Continued, values first:

solubility [1]: 7900 µg/mL
solubility [2, 30]: 7690 µg/mL
solubility [3]: 230 µg/mL
solubility [4]: 7080 µg/mL
SMILES: CS(=O)(=O)O.CS(=O)(=O)O.Cc1cc(Nc2nn(C3CC3)c3cnc(S(=O)(=O)N4CCC(OC(=O)CN(C)C)CC4)cc23)ccc1F

solubility [1]: 1110 µg/mL
solubility ([2]; BLD = below limit of detection): Bld
SMILES: CC(=O)O.Cc1cc(Nc2nn(C3CC3)c3cnc(S(=O)(=O)N4CCC(OC(=O)CN(C)C)CC4)cc23)ccc1F

solubility [1]: 710 µg/mL (≈ 1340 µM)
SMILES: Cc1cc(Nc2nn(C3CC3)c3cnc(S(=O)(=O)N4CCC(OC(=O)CN(C)C)CC4)cc23)ccc1F [listing 1 of 2 here]

solubility [1]: 6900 µg/mL
solubility [2, 30]: 40 µg/mL
solubility [3]: 16 µg/mL
solubility [4]: 6750 µg/mL
SMILES: Cc1cc(Nc2nn(C3CC3)c3cnc(S(=O)(=O)N4CCC(OC(=O)CN(C)C)CC4)cc23)ccc1F.Cl
